Published values from different studies.
Each line is one published result; the experiments were not run side by side.
Cell line: MDA-MB-468
Effect on: cell growth or viability

SMILES | test | setting | quantity | value
Cc1cc(NCCCCCCCNc2cc(C)nc3cc(N)ccc23)c2ccc(N)cc2n1 | MTT | 96 h | IC50 | 16 µM
CC(=O)c1c(C)c2cnc(Nc3ccc(N4CCNCC4)cn3)nc2n(C2CCCC2)c1=O | resazurin |  | GI50 | 7.5 µM
NC1(C(=O)N[C@@H](CCO)c2ccc(Cl)cc2)CCN(c2ncnc3[nH]ccc23)CC1 |  | 72 h | GI50 | > 8 µM
Cc1cc(NS(=O)(=O)c2ccc(NC(=O)COc3ccc(C(C)(C)c4ccccc4)cc3)cc2)nc(C)n1 | MTT | 48 h | IC50 | 44.3 µM
c1csc(-c2c3ccccc3cc3c2ccc2ccccc23)c1 | MTT |  | IC50 | 34 µM
Cc1ncsc1-c1ccc(CNC(=O)[C@@H]2C[C@@H](O)CN2C(=O)[C@@H](NC(=O)CCCCCCCCCC(=O)N2CCN(CC[C@H](NC(=O)C3(N)CCN(c4ncnc5[nH]ccc45)CC3)c3ccc(Cl)cc3)CC2)C(C)(C)C)cc1 |  | 72 h | GI50 | 0.49 µM
COc1ccc(-c2ccc(-c3ccc(C(=N)N)nc3)s2)cc1Cl | SRB |  | GI50 | 1.74 µM
CCc1ccc(N2NC(=O)/C(=C/c3ccc(-c4ccc(S(=O)(=O)Nc5nccs5)cc4)o3)C2=O)cc1 | MTT | 72 h | IC50 | 73.5 µM
COc1ccc(C(=O)/C=C/c2cccc(Br)c2)cc1S(N)(=O)=O | SRB | 10 µM | inhibition | 154%
COc1cc(-c2ccc(-c3ccc(C(=N)N)nc3)s2)cc(OC)c1OC | SRB |  | GI50 | 1.74 µM
Cc1cc(NCCCCCCCCNc2cc(C)nc3cc(N)ccc23)c2ccc(N)cc2n1 | MTT |  | IC50 | 5.1 µM
COc1ccc(C(=O)/C=C/c2ccc(Cl)c(Cl)c2)cc1S(N)(=O)=O | SRB | 10 µM | inhibition | 119%
